Source: ChEMBL document CHEMBL4513216, “Probing the Open Global Health Chemical Diversity Library for Multistage-Active Starting Points for Next-Generation Antimalarials” (ACS Infect Dis, 2020)

Assay: Toxicity liver stage against HepG2, at 10uM
Assay type: cell-based
Parameters: test concentration 10 uM, cell line HepG2-A16-CD81EGFP
Settings: human, HepG2-A16-CD81EGFP cells; read-out: INHIBITION
Method in brief: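 Uninfected HepG2-A16-CD81EGFP cells, 3 × 10^3 per well, 1536-well, plated on prespotted compound at 10 μM final, parasite-free screening media added to match infected plates; puromycin 10 μM positive, DMSO 0.5% negative; run in parallel with 48 h PbLuc assay at 37 °C, 5% CO2; viability by CellTiter-Glo luminescence, normalized to controls.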

Compound	cytotoxicity at 10 µM
c1cc2c(cc1CN1C[C@@H]3COC[C@@H](N4CCCC4)[C@@H]3C1)OCO2	4.62%
CCc1cnc(CN2CCC(N(C)Cc3noc(C)n3)C2)o1 (stereo not given)	4.92%
CNC(=O)[C@H]1C[C@@H]2CN(C(=O)c3ccncc3F)C[C@@H]2N1C	-111%
CCCS(=O)(=O)NCCn1ccc(-c2cccs2)n1	5.55%
O=C(NCCc1cc(N2CCOCC2)nc(NC2CC2)n1)C1CCCO1 (stereo not given)	2.61%
Cc1nn(CCO)cc1CN1CCC(N2CCC(O)CC2)CC1	-0.931%
c1c(-c2nc(CN3CCOCC3)no2)nnn1CC1CCCCC1	3.15%
COc1ccc(NCc2ccccc2N2CCN(C(C)=O)CC2)cn1	1.85%
O=C(Nc1cccn(Cc2ccc(F)cc2)c1=O)c1cnc[nH]1	0.0616%
CC(C)Oc1cccc(F)c1C(C(=O)O)N1CCCN(C)CC1 (stereo not given)	0.992%
COc1ccc(N2CCC(NC(=O)c3ccc(C#N)cc3)CC2)cc1	-14.7%
Nc1ccnc(CNc2cc(F)ccc2OCC2CCCO2)n1 (stereo not given)	17.4%
C=C(C)COc1cccc(CNC(CC)c2ccnn2C)c1 (stereo not given)	-4.21%
Cc1noc([C@H]2COC[C@H]3CN(C(=O)Cc4cccc(F)c4)C[C@H]32)n1	6.93%
CN(CCOc1ccccc1F)C1CCOC1=O (stereo not given)	-147%
COc1cccc(C(=O)N(C)C(C)c2c(C)n[nH]c2C)c1OC (stereo not given)	-2.8%
O=C([C@H]1CCCO1)N1CCc2ncnc(C3CC3)c2CC1	4.79%
CC(C)CCN1CCN(Cc2nc(C(C)C)no2)CC1	-6.71%
Cc1cccc(-c2noc(CN3CCC(N4CCNC4=O)CC3)n2)c1	5.34%
CCC[C@@H](NC(N)=O)C(=O)N1CCc2c(Cl)cccc2C1	5.79%
Clc1ccc(OCCNC2(c3ccc(Br)cc3)CCOCC2)cc1	2.67%
CCC(C)NC(=O)c1cc(S(=O)(=O)N(C)C)c(C)s1 (stereo not given)	-2.75%

Compound	cytotoxicity at 10 µM
O=C(Nc1ccccc1)C1=NOC2(CCCN(C(=O)N3CCCC3)C2)C1 (stereo not given)	-1.66%
CCn1cc(S(=O)(=O)NCC(c2ccccc2)N2CCOCC2)c(C)n1 (stereo not given)	2.76%
Cc1nn(C)c(C)c1NC(=O)CN1CCOC(Cn2cccn2)C1 (stereo not given)	-1.81%
CCc1nccn1C1CCCN(C(=O)C2=NN(C)C(=O)CC2)C1 (stereo not given)	-17.7%
CCN(CC)c1ccc2ccc(C(=O)NC3CC3)cn12	-2.6%
Cn1cc(CN2C[C@@H]3CN(Cc4ccoc4)CCO[C@@H]3C2)cn1	6.97%
Cc1cc(C(=O)NCc2cccs2)c2c(C3CCCN3)noc2n1 (stereo not given)	6.36%
COc1cccc(CCCNC(=O)N2CCC(O)(C(F)(F)F)C2)c1 (stereo not given)	-4.25%
CCNC(=O)c1ccc(CNCc2c(C)nn(C)c2N(C)C)cc1	1.71%
COc1c(CNC2CCCN(c3ncccn3)C2)c(C(C)C)nn1C (stereo not given)	-9.94%
CNC(=O)[C@@H]1[C@@H](c2ccccc2)CN2CCN(Cc3ccco3)C[C@H]12	-1.94%
Cc1ccccc1N1CCN(C(=O)c2cccnc2-n2cncn2)CC1	8.35%
CCN(CC)C(=O)CCNc1cncc(-n2nc(C)cc2C)n1	2.41%
Cc1cc(CN2CCCC2)cc(Oc2nc(C)cnc2C)c1	-2.54%
Cc1cc(NC(=O)NCCO)nn1-c1ccc(Cl)cc1Cl	-136%
CC(C)N(C)Cc1cc(=O)n2c(n1)CN(C(=O)c1ccnnc1)CCC2	2.95%
CCOCCN1C[C@H](c2cccc(OC)c2)[C@@H](N)C1	-0.786%
Brc1cnc(NCCCOC2CCOCC2)nc1	-5.2%
O=c1c2c(ncn1CCO)nc1n2CCC1	-11.3%
Cc1csc(C2CCCCN2C(=O)CN(C)Cc2ccccc2)n1 (stereo not given)	2.62%
O=C(NCCc1cccc(O)c1)NC1CCN(c2ccccc2)C1=O (stereo not given)	5.68%
O=C(O)c1ccc(N2CCC(Oc3cccc(F)c3)CC2)nc1	-60.7%

Compound	cytotoxicity at 10 µM
CCCN1CCCN(C(=O)c2oc(C)nc2C)CC1	24.3%
CN(C)c1ccc(C(O)CNS(=O)(=O)C2CC2)cc1 (stereo not given)	-4.99%
CCCn1nccc1C(=O)N1CCCC(C(=O)CCc2ccccc2)C1 (stereo not given)	-1.08%
CN(Cc1ccco1)C(=O)CN1CCCCC1Cn1cccn1 (stereo not given)	2.91%
Cc1cc(NC(C)c2nncn2C2CCCC2)n2nc(C)cc2n1 (stereo not given)	5.99%
c1csc(-c2nc(CN3CCCCC3Cn3cncn3)cs2)c1 (stereo not given)	-1.19%
Cc1ccccc1CNC(C)c1ccc(OCC(=O)NC2CC2)cc1 (stereo not given)	-6.97%
CNC(=O)c1ccc(NC(=O)NC(C)c2cc(C)oc2C)cc1 (stereo not given)	-12.8%
c1ccc2[nH]c(C3CCN(Cc4nnc(C5CC5)o4)CC3)cc2c1	3.65%
O=C(NC1CC1)C1CCN(c2cccc(C(F)(F)F)n2)CC1	5.17%
Cc1noc(-c2ccc(N3CCCC(C(N)=O)C3)nc2)n1 (stereo not given)	9.36%
COc1ncccc1C(=O)N1CCC2(CC1)CC(OC)CO2 (stereo not given)	-97%
CC(=O)N1CCN(Cc2csc(-c3cnn(C)c3)n2)CC1	-1.78%
CN1CCN(Cc2c(-c3ccco3)[nH]c3ncccc23)CC1	5.63%
Cc1nc(N2CCCC2)nc2c1CN(C(=O)N(C)C)CC2	4.29%
Cc1cc(CN(C)C(=O)CC(C)C)no1	-3.57%
Cc1cn(CCn2ccnc2-c2sccc2C)nn1	15.9%
O=C(NCCCn1ccnc1)N1CCCC1c1ccsc1 (stereo not given)	-6.04%
Cc1nc(CN2CCC(O)(c3ccccc3F)CC2)c2ccccn12	2.45%
Fc1ccc(OCCCNC2=NCCN2)cc1	5.08%
CCN1CCN(C(=O)c2ccc3c(c2)CCCN3)[C@H]2CS(=O)(=O)C[C@H]21	-57.8%
COCC1CCN(S(=O)(=O)N2C[C@@H](C)[C@](O)(C3CC3)C2)CC1	0.23%

Compound	cytotoxicity at 10 µM
COc1cc(F)ccc1C(C(=O)O)N1CCN(C2CCCCC2)CC1 (stereo not given)	-8.93%
COc1cc(C(=O)N2CCC(c3n[nH]c(C)n3)CC2)cc(OC)c1C	-10.9%
CCS(=O)(=O)CCN1CCC(N(C)Cc2noc(C(C)C)n2)C1 (stereo not given)	-5.55%
O=C([C@H]1CC[C@@H]2[C@@H](CCN2Cc2ccc(F)cc2)O1)N1CCCO1	3.74%
O=C(CCc1cc(Cl)no1)N1CCC(c2cc3ncccc3cn2)CC1	4.76%
COc1cccc2sc(N3CC(OC(C)=O)C3)nc12	-6.67%
CN(C)CC1CN(Cc2nc(-c3cccnc3)no2)CCO1 (stereo not given)	-2.03%
O=C(CN1CCNCC1)NCc1ccc2sccc2c1	1.16%
CN(C)c1ncc(-c2ccc(NC(=O)[C@@H]3CCCCN3)cc2)cn1	-7.94%
CCCN1CCN(C(=O)c2cc3ccccc3cn2)[C@H]2CS(=O)(=O)C[C@H]21	1.1%
CCOC(=O)[C@@H]1[C@@H](OC)C(=O)N(C)C12CCN(C(=O)C(CC)CC)CC2	-0.00815%
CCc1cccc(CC)c1NC(=O)c1ccccc1N(C)S(C)(=O)=O	11.4%
COc1cc(NC2CCCN(c3ncccn3)C2)cc(OC)c1 (stereo not given)	-16%
CCOCC1CN(CC2CC2)Cc2nn(CC3CC3)cc21 (stereo not given)	0.748%
CCc1nccn1C1CCCN(C(=O)c2cn3cccnc3n2)C1 (stereo not given)	92.6%
COCCCNC(=O)c1cc(-c2cnc(N(C)C)nc2)cn1CC1CC1	2.28%
CC(C)N(C)C(=O)C1CCN(Cc2cnc3ccccn23)CC1	27.5%
CCn1cc(-n2cc3nc(N4CCOCC4)[nH]cc-3c2=O)cn1	3.43%
O=C(Cc1ccccc1)N1CCC2(CC1)COCCN2CC1CC1	-78.5%
CCN(CC1CCCO1)C(=O)Nc1cc(C(=O)OC)ccc1F (stereo not given)	-4.77%
COc1ccc(-c2n[nH]cc2CN(C)Cc2nonc2C)c(F)c1	-6.46%
CCN1CC(C(=O)NC(C)(C)C)CC1=O (stereo not given)	-2.91%

Compound	cytotoxicity at 10 µM
CC(C)c1cc(Br)ccc1NC(=O)NCC(O)CO (stereo not given)	9.45%
CC(CN1CCC2(CC1)N=C(N(C)C)NC2=O)c1ccccc1 (stereo not given)	2.92%
O=C1OCCN1c1cccc(CNS(=O)(=O)Cc2ccc(F)cc2)c1	4.77%
O=C1NCC2(CCC(C(=O)N3CCC(O)CC3)CC2)Oc2ccccc21 (stereo not given)	-21.7%
CCc1cccc(OCCn2cccc(C#N)c2=O)c1	9.04%
Cc1cccnc1C(NC(=O)CNC(=O)c1ccoc1C)C(C)C (stereo not given)	2.45%
CC(C)(C)c1cccc(OCC(=O)NS(=O)(=O)c2cccnc2)c1	-12.5%
O=C(COCc1ccccc1)N1CCN(c2ccc(Cl)cn2)CC1	-5.98%
O=C(c1ccc(-n2cccn2)nc1)N1CCCC(c2cnccn2)C1 (stereo not given)	4.32%
Cc1cccc(CN2CCN3C[C@H](Oc4cccnc4)C[C@H]3C2)n1	6.61%
Cc1nc(-c2nnc[nH]2)sc1C(=O)N1CCCC1c1ccsc1 (stereo not given)	-3.34%
CCN1CCC(N[C@@H]2CC[C@@H]2NC(=O)Cc2csc(C)n2)CC1	1.82%
CC(=O)N1CC(=O)N(c2ccsc2)CC12CCN(Cc1ccccn1)C2 (stereo not given)	13%
CCCNC(=O)[C@@H]1CCCN1[C@@H](C(=O)NC)C1CC1	1.32%
CN(C)c1cc(C2CCCN(Cc3cnn(C)c3)C2)ccn1 (stereo not given)	-1.88%
O=C(C1CCC1)N1CCC(=O)N(C2CC2)Cc2cc(F)ccc21	-7.76%
CS(=O)(=O)Cc1cc(Cl)c2c(c1)OCCCO2	-2.55%
CC(C)N1CCC(CNC(=O)COc2ccc(F)cc2F)C1 (stereo not given)	-2.17%
COc1ccccc1CNC(=O)C(C)N1CC(n2nc(C)cc2C)C1 (stereo not given)	7.54%
CC(C)c1nn(C)c(N(C)C)c1CNCc1ccc2c(c1)OCO2	-5.58%
COc1ccccc1CCN1CCCC(CN(C)Cc2cc(C)n[nH]2)C1 (stereo not given)	-4.52%
Cc1cc(=O)c2cc(F)ccc2n1CC(=O)O	0.753%
